Results taken from ChEMBL document CHEMBL1125821, “Pyrimido[5,4-b]indole derivatives. 1. A new class of potent and selective alpha 1 adrenoceptor ligands” (J Med Chem, 1991).

Legend:
[1] = target: T1, Alpha-1A adrenergic receptor (Rattus norvegicus, UniProt P43140); experiment: Binding affinity for Alpha-1 adrenergic receptor measured by displacing [3H]prazosin from rat cortical membranes
T1 sequence (P43140 whole entry): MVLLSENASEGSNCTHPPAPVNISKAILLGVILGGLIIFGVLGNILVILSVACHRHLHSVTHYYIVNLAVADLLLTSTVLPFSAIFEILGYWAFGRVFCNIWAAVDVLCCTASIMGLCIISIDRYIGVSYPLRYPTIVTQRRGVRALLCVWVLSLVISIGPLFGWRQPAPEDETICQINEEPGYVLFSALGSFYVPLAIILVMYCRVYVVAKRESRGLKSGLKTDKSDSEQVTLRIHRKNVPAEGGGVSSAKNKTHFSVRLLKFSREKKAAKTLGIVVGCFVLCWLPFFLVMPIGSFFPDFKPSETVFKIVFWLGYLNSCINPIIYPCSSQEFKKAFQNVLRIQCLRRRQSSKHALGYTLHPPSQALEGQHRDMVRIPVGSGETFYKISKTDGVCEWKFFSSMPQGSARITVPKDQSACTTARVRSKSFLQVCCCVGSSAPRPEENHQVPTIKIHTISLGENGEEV
Summary of the method: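 Rat cortex membranes labelled with 0.4 nM [3H]prazosin; 10 μM phentolamine defined nonspecific binding. Incubation with competing drugs 45–60 min at 37 °C, then vacuum filtration on glass-fiber filters with ice-chilled buffer wash. IC50 by nonlinear curve fitting (three to seven experiments); Ki via Cheng–Prusoff using KD 0.1 nM for [3H]prazosin.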

[2] = target: T2, Adrenergic receptor alpha-2 (Homo sapiens, UniProt P08913+P18825+P18089); experiment: Binding affinity towards Alpha-2 adrenergic receptor in human platelet membranes using [3H]yohimbine; type: cell membranes
T2 sequence (P08913 whole entry): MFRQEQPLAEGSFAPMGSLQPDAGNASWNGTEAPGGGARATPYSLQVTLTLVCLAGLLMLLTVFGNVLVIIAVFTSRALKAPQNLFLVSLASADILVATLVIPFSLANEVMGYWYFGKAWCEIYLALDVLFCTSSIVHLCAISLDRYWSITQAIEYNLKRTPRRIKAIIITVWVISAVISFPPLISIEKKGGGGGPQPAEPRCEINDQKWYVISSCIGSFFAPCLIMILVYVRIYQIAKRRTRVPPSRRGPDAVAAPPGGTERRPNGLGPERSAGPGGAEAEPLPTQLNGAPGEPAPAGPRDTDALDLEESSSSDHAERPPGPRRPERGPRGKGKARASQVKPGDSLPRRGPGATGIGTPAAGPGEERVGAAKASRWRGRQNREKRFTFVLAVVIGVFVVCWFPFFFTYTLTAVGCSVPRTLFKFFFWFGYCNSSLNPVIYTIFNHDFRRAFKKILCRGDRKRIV
T2 sequence (P18825 whole entry): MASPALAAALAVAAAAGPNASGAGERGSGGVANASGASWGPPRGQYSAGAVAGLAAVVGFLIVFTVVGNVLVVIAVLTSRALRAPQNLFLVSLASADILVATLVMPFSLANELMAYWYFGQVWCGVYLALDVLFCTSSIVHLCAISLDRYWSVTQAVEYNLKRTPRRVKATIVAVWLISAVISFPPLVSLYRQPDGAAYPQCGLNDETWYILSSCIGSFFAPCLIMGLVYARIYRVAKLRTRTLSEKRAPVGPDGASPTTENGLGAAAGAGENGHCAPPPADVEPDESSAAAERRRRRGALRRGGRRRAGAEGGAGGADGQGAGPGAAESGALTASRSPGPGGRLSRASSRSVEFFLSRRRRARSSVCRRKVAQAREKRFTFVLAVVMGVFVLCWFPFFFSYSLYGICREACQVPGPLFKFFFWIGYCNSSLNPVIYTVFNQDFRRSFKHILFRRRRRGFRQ
T2 sequence (P18089 whole entry): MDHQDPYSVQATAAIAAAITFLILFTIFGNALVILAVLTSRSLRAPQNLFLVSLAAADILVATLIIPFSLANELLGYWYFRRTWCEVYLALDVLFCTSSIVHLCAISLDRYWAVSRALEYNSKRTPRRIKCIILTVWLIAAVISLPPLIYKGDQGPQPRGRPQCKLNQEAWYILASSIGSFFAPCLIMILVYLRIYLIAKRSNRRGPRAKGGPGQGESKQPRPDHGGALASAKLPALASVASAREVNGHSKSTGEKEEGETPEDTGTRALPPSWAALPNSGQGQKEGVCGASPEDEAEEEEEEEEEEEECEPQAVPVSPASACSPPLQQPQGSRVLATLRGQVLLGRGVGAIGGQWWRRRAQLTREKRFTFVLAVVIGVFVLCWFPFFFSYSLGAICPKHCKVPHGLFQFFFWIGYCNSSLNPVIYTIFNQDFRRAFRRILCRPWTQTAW
Summary of the method: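 Human platelet membranes, [3H]yohimbine 3.5 nM; nonspecific binding defined by 100 μM phentolamine. Competition run 45–60 min at 37 °C, stopped by rapid vacuum filtration over glass-fiber filters and ice-chilled buffer washes. IC50 by nonlinear regression, mean of three to seven experiments; converted to Ki with the Cheng–Prusoff equation.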

[3] = target: Beta-2 adrenergic receptor (Homo sapiens, UniProt P07550); experiment: Binding affinity towards Beta-2 adrenergic receptor in human peripheral mononuclear leukocyte membranes using [125I]pindolol
Chain of Beta-2 adrenergic receptor (P07550 whole entry): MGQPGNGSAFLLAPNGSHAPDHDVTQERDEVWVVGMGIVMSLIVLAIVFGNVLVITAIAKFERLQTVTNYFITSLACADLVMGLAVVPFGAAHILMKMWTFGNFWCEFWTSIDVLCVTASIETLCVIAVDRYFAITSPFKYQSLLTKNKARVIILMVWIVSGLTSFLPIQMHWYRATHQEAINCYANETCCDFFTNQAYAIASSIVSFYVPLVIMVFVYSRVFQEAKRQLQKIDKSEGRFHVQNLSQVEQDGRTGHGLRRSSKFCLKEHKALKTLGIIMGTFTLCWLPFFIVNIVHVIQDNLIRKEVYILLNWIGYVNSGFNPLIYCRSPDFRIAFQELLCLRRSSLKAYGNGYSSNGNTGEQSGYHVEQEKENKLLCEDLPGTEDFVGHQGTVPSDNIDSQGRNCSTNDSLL
Summary of the method: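 Membranes from human peripheral blood mononuclear leukocytes bound [125I]pindolol (100 pM); 1 μM (-)-propranolol gave nonspecific binding. 45–60 min at 37 °C with or without competitors, then rapid filtration through glass-fiber filters and ice-cold buffer wash. IC50 from nonlinear fitting over three to seven experiments; Ki by Cheng–Prusoff.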

[4] = target: T3, 5-hydroxytryptamine receptor 1A (Rattus norvegicus, UniProt P19327); experiment: Binding affinity for 5-hydroxytryptamine 1A receptor measured by displacing [3H]8-OH-DPAT from rat cortical membranes
T3 sequence (P19327 whole entry): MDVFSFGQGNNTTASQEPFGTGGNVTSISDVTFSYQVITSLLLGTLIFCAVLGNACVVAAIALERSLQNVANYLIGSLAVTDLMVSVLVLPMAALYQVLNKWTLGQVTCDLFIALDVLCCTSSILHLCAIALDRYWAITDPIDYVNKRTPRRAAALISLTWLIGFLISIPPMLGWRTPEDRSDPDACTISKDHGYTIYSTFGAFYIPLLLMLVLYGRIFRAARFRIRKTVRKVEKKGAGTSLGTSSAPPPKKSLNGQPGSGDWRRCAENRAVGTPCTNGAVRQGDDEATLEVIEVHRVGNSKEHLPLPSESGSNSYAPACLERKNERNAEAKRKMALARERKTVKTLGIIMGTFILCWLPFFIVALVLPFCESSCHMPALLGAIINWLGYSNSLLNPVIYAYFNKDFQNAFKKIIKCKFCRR
Summary of the method: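 Rat hippocampus or cortex membranes; 1 nM [3H]-8-OH-DPAT; nonspecific binding set with 1 μM serotonin. Incubated with competing drug 45–60 min at 37 °C in buffer, then vacuum-filtered on glass-fiber filters and washed with ice-cold buffer. IC50 from nonlinear fit of competition curves, mean of 3–7 experiments. Ki by Cheng–Prusoff.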

[5] = target: T1, Alpha-1A adrenergic receptor; experiment: Binding affinity measured for alpha-1 adrenergic receptor by displacement of [3H]prazosin from rat cortical membranes; type: cell membranes, Membrane
[6] = target: T3, 5-hydroxytryptamine receptor 1A

| Structure (SMILES) | Ki [1] [µM] | Ki [2] | Ki [3] [µM] | Ki [4] [µM] | Ki [5] [µM] | Ki [6] [µM] |
| --- | --- | --- | --- | --- | --- | --- |
| COc1ccccc1N1CCN(CCn2c(=O)[nH]c3c([nH]c4ccccc43)c2=O)CC1 | 0.00021 | >= 1000 nM | > 100 | 0.05 |  |  |
| CCN(CC)CCn1c(=O)[nH]c2c([nH]c3ccccc32)c1=O |  |  |  |  | > 100 |  |
| O=c1[nH]c2c([nH]c3ccccc32)c(=O)n1CCN1CCN(c2ccccc2)CC1 | 0.0018 | > 100 µM | > 100 | > 100 |  |  |
| COc1ccc(N2CCN(CCn3c(=O)[nH]c4c([nH]c5ccccc54)c3=O)CC2)cc1 | > 5 | > 100 µM | > 100 | > 100 |  |  |
| CN(C)CCn1c(=O)[nH]c2c([nH]c3ccccc32)c1=O |  |  |  |  | > 100 |  |
| CN(C)CCCn1c(=O)[nH]c2c([nH]c3ccccc32)c1=O |  |  |  |  | > 100 |  |
| COc1ccccc1N1CCN(CCn2c(=O)c3c(c4ccccc4n3C)n(C)c2=O)CC1 | 0.00032 | 2.215 µM |  | 0.0015 |  |  |
| O=c1[nH]c2c([nH]c3ccccc32)c(=O)n1CCN1CCN(c2ccc(Cl)cc2)CC1 | ≥ 10 | > 100 µM | > 100 | > 100 |  |  |
| O=c1[nH]c2c([nH]c3ccccc32)c(=O)n1CCN1CCOCC1 |  |  |  |  | > 100 |  |
| CCOC(=O)N1CCN(CCn2c(=O)[nH]c3c([nH]c4ccccc43)c2=O)CC1 |  |  |  |  | > 100 |  |
| O=c1[nH]c2c([nH]c3ccccc32)c(=O)n1CCN1CCCC1 |  |  |  |  | > 100 |  |
| COc1ccccc1N1CCN(CCCn2c(=O)[nH]c3c([nH]c4ccccc43)c2=O)CC1 | 0.013 | 0.055 µM | 1.18 | 0.308 |  |  |
| O=c1[nH]c2c([nH]c3ccccc32)c(=O)n1CCN1CCCCC1 |  |  |  |  | > 100 |  |
| O=c1[nH]c2c([nH]c3ccccc32)c(=O)n1CCN1CCN(c2ccccc2Cl)CC1 | 0.00053 | > 100 µM | > 100 | > 100 |  |  |
| CCN(CC)CCCn1c(=O)[nH]c2c([nH]c3ccccc32)c1=O |  |  |  |  | > 100 |  |
| O=c1[nH]c2c([nH]c3ccccc32)c(=O)n1CCN1CCNCC1 | > 100 |  |  |  |  |  |
| COc1ccccc1N1CCNCC1 |  |  |  | 0.281 | 3.51 |  |
| Clc1ccccc1N1CCNCC1 |  |  |  |  | 0.71 | 0.226 |
